Screening data: PubChem, Broad Institute
Tcruzi prolif – inhibitors of T. cruzi proliferation | T. cruzi beta-gal in NIH3T3, GalScreen luminescence, 90 h | inhibition, % at 8.34 µM | hit rate 5.9% among 77,000;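 active = mean inhibition above about 93%, with at least 55% of replicates each passing it, limit read from the data, passing the limit was not always enough; inconclusive = only one of those two conditions holds; inactive = neither condition holds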
IDH1 R132H inh – IDH1 R132H (human) inhibition | O75874 | IDH1 R132H reductase, diaphorase/resazurin fluorescence, 60 min | inhibition, % at 10 µM | hit rate 0.18% among 70,000 | AID 624101; in the data active = inhibition above about 34%; inconclusive = no clear call, values can overlap the other calls; inactive = below about 11%;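 also: 0% = DMSO and 100% = no enzyme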
Target sequence (O75874 whole entry R132H): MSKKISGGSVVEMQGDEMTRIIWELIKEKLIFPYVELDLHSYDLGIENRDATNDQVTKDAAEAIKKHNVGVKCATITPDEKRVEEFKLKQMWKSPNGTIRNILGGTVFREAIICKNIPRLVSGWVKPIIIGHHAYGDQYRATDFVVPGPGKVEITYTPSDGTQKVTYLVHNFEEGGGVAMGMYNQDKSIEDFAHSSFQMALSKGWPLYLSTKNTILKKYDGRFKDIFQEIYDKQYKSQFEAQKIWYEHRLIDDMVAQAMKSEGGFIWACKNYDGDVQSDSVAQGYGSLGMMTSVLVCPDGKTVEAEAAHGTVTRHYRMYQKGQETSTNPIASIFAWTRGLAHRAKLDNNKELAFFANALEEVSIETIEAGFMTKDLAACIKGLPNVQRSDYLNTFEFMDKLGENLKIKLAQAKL
Pf Dd2 inh – P. falciparum Dd2 growth inhibition. SYBR Green, 72 h; active compounds read low. activity change, % at 10 µM. hit rate 2.3% among 94,000; in the data active = activity change below about -80%; inconclusive = no clear call, values can overlap the other calls
GASC1 inh – inhibitors of human demethylase GASC-1 KDM4C; hit rate 0.15% among 96,000; Q9H3R0; AID 720574; inhibition, % at 12.5 µM; GST-KDM4C 2-372, H3K9me3 peptide, LANCE TR-FRET;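 active = mean replicate inhibition above about 25%, with at least 55% of replicates also reaching it, limit read from the data, passing the limit was not always enough; inconclusive = only one of those two conditions met; inactive = neither condition met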
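System – N-terminal GST-fused human GASC-1 (KDM4C) fragment, residues 2-372 · Input – enzyme final amount 10 nM · Technique – LANCE TR-FRET, Eu antibody, ULight-streptavidin, EDTA, ex 340 nm, em 618/671 nm · Medium – HEPES buffer, pH 7.5, plus ascorbate · Incubation – enzyme reaction 30 min, then detection 60 min, both room temperature · Reagent – H3K9me3 peptide with Fe(II)/2OG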
* hit, by the source's call; u = inconclusive; x = no result shown; ! = repeats disagree. A selection: hits, their analogues and other compounds. The true share with any hit is near 5.9%.

SMILES | Tcruzi prolif | IDH1 R132H inh | Pf Dd2 inh | GASC1 inh
COc1ccc(NC(=O)N(C)C[C@@H]2OCc3ccccc3-c3c(n(C)c4ccccc34)C(=O)N([C@@H](C)CO)C[C@@H]2C)c(OC)c1 | 53 | -1 | -83* | -1
COc1ccc(S(=O)(=O)Nc2ccc3c(c2)C(=O)N([C@@H](C)CO)C[C@@H](C)[C@@H](CN(C)S(=O)(=O)c2ccc(Cl)cc2)OCCCC[C@H](C)O3)cc1 | 92 | x | -85* | 0
COc1cccc(OC)c1C(=O)NC(=S)Nc1cccc(-c2nn3c(C)nnc3s2)c1 | x | 1 | x | x
COc1ccccc1CC(=O)Nc1ccc(-c2noc(-c3cc(OC)c(OC)c(OC)c3)n2)cc1 | x | 0 | x | x
C=C(C)[C@@H]1CC=C(/C=N/NC(=O)c2ccccc2O)CC1 | x | 0 | x | x
COc1ccc2c3c(n(C)c2c1)[C@@H](CO)NCC31CCN(Cc2ccc(-c3ccccn3)cc2)CC1 | x | x | -88* | 0
O=C(C[C@H]1CC[C@@H]2[C@H](COC[C@@H](O)CN2C(=O)Nc2ccc3c(c2)OCO3)O1)N1CCN(c2ccccc2)CC1 | x | x | -88* | -2
C[C@@H]1CN([C@H](C)CO)S(=O)(=O)c2ccc(-c3ccncc3)cc2O[C@@H]1CN(C)Cc1cccnc1 | 73 | x | 27 | x
O=C(CSc1nnnn1-c1ccccc1)Nc1ccc(Br)cc1F | x | 1 | x | x
C[C@@H]1CCCCO[C@@H](CN(C)Cc2ccc(C(=O)Nc3ccccc3N)cc2)[C@@H](C)CN([C@H](C)CO)C(=O)c2cc(NS(=O)(=O)c3ccccc3)ccc2O1 | x | 0 | -81* | -1
O=C(COc1ccccc1Cl)Nc1ccccc1[N+](=O)[O-] | x | 0 | x | x
COc1ccc(NC(=O)Nc2cccc3c2O[C@H](CN(C)Cc2ccc(-c4ccccc4)cc2)[C@@H](C)CN([C@@H](C)CO)C3=O)cc1 | x | 0 | -86* | 2
COC(=O)[C@@H]1OC(=O)C2OC23[C@@]1(C)CCC1[C@]2(C)C(C[C@@H](O)[C@]13C)C(C)(C)[C@H](OC(C)=O)C[C@@H]2OC(C)=O (some centres not stated) | x | 0 | x | x
C[C@@H]1CN([C@H](C)CO)S(=O)(=O)c2ccc(/C=C/c3ccccc3)cc2O[C@H]1CN(C)Cc1cccnc1 | x | x | -86* | 6
C[C@@H]1CN([C@H](C)CO)C(=O)c2cc(NC(=O)CCC(F)(F)F)ccc2O[C@H]1CN(C)C(=O)NC1CCCCC1 | 24 | 1 | -87* | -1
COCC(=O)N(C)C[C@@H]1Oc2cc(C#Cc3ccccc3)ccc2S(=O)(=O)N([C@H](C)CO)C[C@H]1C | 71 | 0 | -77 | -3
Cc1ccc(-c2nc3ncccc3o2)cc1NC(=O)COc1ccc(C2CCCCC2)cc1 | x | 0 | x | x
COc1ccc2c3c([nH]c2c1)[C@@H](CO)N(S(C)(=O)=O)CC31CCN(C(=O)Nc2ccccc2)CC1 | x | x | -51 | -1
COc1ccc(C#Cc2ccc3c(c2)[C@@H]2[C@@H](CCN2S(=O)(=O)c2ccccc2F)[C@@H](CO)N3C)cc1 | 26 | x | -21 | 48*
O=C(Nc1cccc(F)c1)N1CCCCN2[C@H](CO)[C@H](c3ccc(C#Cc4ccccc4)cc3)[C@@H]2C1 | 68 | x | -82* | -1
O=C(CN1CCOCC1)NCC[C@H]1CC[C@H](NC(=O)c2ccc3c(c2)OCO3)[C@H](CO)O1 | 0 | 61* | -9 | 50*
c1cc2c(cc1C1CCCCC1)c1c3n2CCNC3CCC1 (configuration not stated) | x | -1 | x | x
COc1ccccc1-c1ccc2c(c1)O[C@@H](CN(C)C(=O)c1ccncc1)[C@H](C)CN([C@@H](C)CO)S2(=O)=O | 62 | 36* | -8 | 32*
COc1ccccc1C#Cc1ccc([C@H]2[C@@H](C#N)N(C(=O)C3CCCC3)[C@@H]2CO)cc1 | x | x | -87* | -2
COc1cc(Br)cc(/C=N/NC(=O)CCCCCCC(=O)O)c1O | x | 0 | x | x
COc1ccc2c3c([nH]c2c1)[C@H](CO)N(CC1CC1)CC31CN(C(=O)c2ccccc2)C1 | x | x | -83* | 0
C[C@@H]1CCCCO[C@H](CN(C)Cc2ccc(C(F)(F)F)cc2)[C@@H](C)CN([C@@H](C)CO)C(=O)c2cc(NC(=O)c3ccccc3)ccc2O1 | 68 | 2 | -86* | -2
C[C@@H]1CN([C@H](C)CO)C(=O)c2cc(NC(=O)C3CCCCC3)ccc2O[C@@H](C)CCCCO[C@@H]1CN(C)S(=O)(=O)c1cccs1 | 34 | x | -84* | -2
CO[C@H]1CN(C)C(=O)c2ccc(NS(=O)(=O)c3ccc(Cl)cc3)cc2OC[C@@H](C)NC[C@H]1C | 89 | 93* | 22 | 80*
